Assay results reported in ChEMBL document CHEMBL1125618, “Studies on (H(+)-K+)-ATPase inhibitors of gastric acid secretion. Prodrugs of 2-[(2-pyridinylmethyl)sulfinyl]benzimidazole proton-pump inhibitors” (J Med Chem, 1991).
pIC50: −log10 of the molar value. Active and inactive are the calls of the source. The calls are words filed in the database; no cut-off is given here.

Columns and labels:
[1] = target: T1, Potassium-transporting ATPase (Rattus norvegicus) (UniProt P09626+P18598); assay: Activity was evaluated by measuring the inhibition of isolated rat H+/K+ ATPase; no effect, 10 mg/kg sc
[2] = target: Potassium-transporting ATPase (Sus scrofa, UniProt P19156); assay: (§1) Activity was evaluated by measuring the inhibition of isolated hog H+/K+ ATPase; assay type: protein-complex assay
Procedure, shortened: (§2)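 Hog fundic mucosa microsomes. Vesicles (30 μg) preincubated with compound at 37 °C in 40 mM Tris-acetate pH 7.4, 7 mM NH4Cl, with or without KCl. Reaction started with 2 mM ATP (final), run 10 min at 37 °C, stopped with cold TCA plus charcoal. Released inorganic phosphate measured colorimetrically. IC50 from dose-response, mean of triplicates.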

Oryctolagus cuniculus [3] = organism: Oryctolagus cuniculus; assay: Antisecretory effect in isolated rabbit gastric glands as measured by aminopyrine uptake; assay type: functional, Stomach
Procedure, shortened: (§3)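 Gastric glands from male New Zealand rabbits (1.5-2.0 kg), isolated by collagenase digestion at 37 °C, pH 7.4. Incubated with compound 45 min at 37 °C with vigorous shaking. Pellet and supernatant radioactivity counted by liquid scintillation. ID50 from at least six doses, duplicate at each dose.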

[4] = target: T1, Potassium-transporting ATPase (Rattus norvegicus); assay: Activity was evaluated by measuring the inhibition of isolated rat H+/K+ ATPase at 10 mg/kg; assay type: organism-based; parameters: dose 10 mg/kg
Procedure, shortened: (§4)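 Male Sprague-Dawley rats (~230 g), fasted 16 h without food or water in restraining cages. Compound in 1 mL isotonic saline with 25% ethanol, given sc or by gavage. Killed 3 h later. Fundic mucosa pooled from four rats per treatment, homogenized, microsomes isolated at 170000g. K+-stimulated ATPase assayed as for hog enzyme. ED50 from at least five doses, each in triplicate.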

[5] = target: T1, Potassium-transporting ATPase (Rattus norvegicus); assay: Inhibition of isolated rat H+/K+ ATPase.; assay type: protein-complex assay
Procedure, shortened: as §4

Oryctolagus cuniculus [6] = organism: Oryctolagus cuniculus; assay: Antisecretory effect in isolated rabbit gastric glands as measured by aminopyrine uptake; Inactive, 1E-4M concentration; assay type: functional; details: Stomach
Procedure, shortened: as §3

[7] = target: T1, Potassium-transporting ATPase (Rattus norvegicus); assay: Inhibition of isolated rat H+/K+ ATPase at 10 mg/kg; Inactive; assay type: functional, organism-based; parameters: dose 10 mg/kg
Procedure, shortened: as §4

[8] = target: T2, Potassium-transporting ATPase (Sus scrofa) (UniProt P18434+P19156); assay: Activity was evaluated by measuring the inhibition of isolated hog H+/K+ ATPase at concentration of 5E-4; assay type: protein-complex assay
Procedure, shortened: as §2

[9] = target: T2, Potassium-transporting ATPase (Sus scrofa); assay: as §1; assay type: protein-complex assay; details: concentration not given here
Procedure, shortened: as §2

[10] = target: T1, Potassium-transporting ATPase (Rattus norvegicus); assay: Inhibitory activity was evaluated by measuring the inhibition of isolated rat H+/K+ ATPase at a concentration of 10 mg/kg; assay type: organism-based; parameters: dose 10 mg/kg
Procedure, shortened: as §4

Oryctolagus cuniculus [11] = organism: Oryctolagus cuniculus; assay: Antisecretory effect in isolated rabbit gastric glands as measured by aminopyrine uptake; no effect, 1E-4M concentration; assay type: functional; details: Stomach
Procedure, shortened: as §3

Rattus norvegicus = assay: Inhibition of acid secretion was determined by the compound administered subcutaneously in rats; assay type: functional; details: sc
Procedure, shortened: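 Pylorus-ligated (Shay) rats: female Upjohn or Charles River rats fasted 24 h, water withheld the last 18 h. Compound given once sc. Pylorus ligated under ether, then 10 mL saline sc. Gastric juice acidity titrated with 0.1 M NaOH as output (mequiv/2 or 3 h). Usually 12 controls and 5-6 rats per dose.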

[12] = target: T3, Potassium-transporting ATPase (Sus scrofa, UniProt P18434+P19156); assay: Activity was evaluated by measuring the inhibition of isolated hog H+/K+ ATPase; No effect at 5E-4; assay type: protein-complex assay
Procedure, shortened: as §2

[13] = target: T1, Potassium-transporting ATPase (Rattus norvegicus); assay: Activity was evaluated by measuring the inhibition of isolated rat H+/K+ ATPase, sc; assay type: protein-complex assay
Procedure, shortened: as §4

[14] = system: Potassium-transporting ATPase (Rattus norvegicus); assay: Activity was evaluated by measuring the inhibition of isolated rat H+/K+ ATPase at 10 mg/kg; Inactive
[15] = target: T3, Potassium-transporting ATPase; assay: Activity was evaluated by measuring the inhibition of isolated hog H+/K+ ATPase; No effect; assay type: protein-complex assay
Procedure, shortened: as §2

[16] = target: T1, Potassium-transporting ATPase (Rattus norvegicus); assay: Activity administered subcutaneously was evaluated by measuring the inhibition of isolated rat H+/K+ ATPase; assay type: protein-complex assay
Procedure, shortened: as §4

Potassium-transporting ATPase (Sus scrofa, UniProt P19156), sequence (P18434 whole entry): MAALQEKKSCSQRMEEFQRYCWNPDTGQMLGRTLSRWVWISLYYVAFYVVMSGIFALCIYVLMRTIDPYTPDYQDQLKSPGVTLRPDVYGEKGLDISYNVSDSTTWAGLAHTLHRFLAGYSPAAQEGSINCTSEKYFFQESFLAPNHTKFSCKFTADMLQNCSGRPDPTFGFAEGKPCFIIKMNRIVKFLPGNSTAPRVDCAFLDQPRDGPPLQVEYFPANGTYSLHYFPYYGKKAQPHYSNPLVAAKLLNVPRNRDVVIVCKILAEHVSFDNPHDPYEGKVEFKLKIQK
Potassium-transporting ATPase (Sus scrofa, UniProt P19156), sequence (P19156 whole entry): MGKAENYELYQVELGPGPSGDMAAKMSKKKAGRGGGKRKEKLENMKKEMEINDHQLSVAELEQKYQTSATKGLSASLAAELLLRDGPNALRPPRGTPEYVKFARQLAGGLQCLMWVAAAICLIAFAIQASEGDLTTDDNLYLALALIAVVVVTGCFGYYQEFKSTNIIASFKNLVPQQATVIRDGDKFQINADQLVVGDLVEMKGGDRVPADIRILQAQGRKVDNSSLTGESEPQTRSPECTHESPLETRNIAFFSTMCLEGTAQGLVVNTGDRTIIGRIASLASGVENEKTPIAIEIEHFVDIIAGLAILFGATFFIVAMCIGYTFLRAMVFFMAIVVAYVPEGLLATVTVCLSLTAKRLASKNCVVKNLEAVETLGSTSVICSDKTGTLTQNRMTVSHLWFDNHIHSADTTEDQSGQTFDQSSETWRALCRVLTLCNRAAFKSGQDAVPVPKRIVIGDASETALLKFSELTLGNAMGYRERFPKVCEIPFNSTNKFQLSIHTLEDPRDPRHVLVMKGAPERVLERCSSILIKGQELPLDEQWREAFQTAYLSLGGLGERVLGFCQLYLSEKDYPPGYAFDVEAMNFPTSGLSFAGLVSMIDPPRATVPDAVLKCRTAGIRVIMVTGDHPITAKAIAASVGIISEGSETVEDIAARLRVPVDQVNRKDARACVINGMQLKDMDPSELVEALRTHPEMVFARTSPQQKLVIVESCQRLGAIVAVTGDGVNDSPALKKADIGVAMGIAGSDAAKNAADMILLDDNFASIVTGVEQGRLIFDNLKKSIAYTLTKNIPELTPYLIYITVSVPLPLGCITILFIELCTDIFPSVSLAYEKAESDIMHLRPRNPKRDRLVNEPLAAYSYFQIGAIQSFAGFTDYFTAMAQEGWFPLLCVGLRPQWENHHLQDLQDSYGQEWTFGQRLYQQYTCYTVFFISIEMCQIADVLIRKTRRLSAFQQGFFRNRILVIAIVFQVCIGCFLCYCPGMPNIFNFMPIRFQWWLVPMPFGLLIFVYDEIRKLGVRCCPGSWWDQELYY
T3 sequence (P18434 whole entry): as the sequence (P18434 whole entry) above
T3 sequence (P19156 whole entry): as the sequence (P19156 whole entry) above

Row | Structure (SMILES) | pIC50 [2] | ID50 (Oryctolagus cuniculus [3]) [M] | ED50 [5] [mg/kg] | further results
1 | CCSc1ccnc(C[S+]([O-])c2nc3ccccc3n2C(=O)OC(C)(C)C(Cl)(Cl)Cl)c1C (stereo not given) | 5.00 | 5e-05 |  | ED50 [1]: inactive
2 | CCSc1ccnc(C[S+]([O-])c2nc3ccccc3n2C(=O)OCc2ccc([N+](=O)[O-])cc2)c1C (stereo not given) | 4.70 | 1.5e-06 |  | inhibition [4]: 44%
3 | CC(C)COC(=O)OCn1c([S+]([O-])Cc2ccccn2)nc2ccccc21 (stereo not given) |  | 2e-05 | 6 | 
4 | CCSc1ccnc(C[S+]([O-])c2nc3ccccc3n2C(C)OC(C)=O)c1C (stereo in doubt; 19b) |  |  | 2 | 
5 | CC(OC(=O)c1ccccc1)n1c([S+]([O-])Cc2ccccn2)nc2ccccc21 (stereo in doubt; 29a) [listing 1 of 2 here] | 3.40 | 4e-05 |  | 
6 | CCSc1ccnc(C[S+]([O-])c2nc3ccccc3n2C(=O)OC(C)C)c1C (stereo not given) |  | 1.5e-05 | 10 | 
7 | CCCCCCCCOC(=O)n1c([S+]([O-])Cc2nccc(SCC)c2C)nc2ccccc21 (stereo not given) |  | 1e-05 |  | 
8 | [O-][N+]1(Cn2c(SCc3ccccn3)nc3ccccc32)CCOCC1 |  |  |  | ID50 (Oryctolagus cuniculus [6]): inactive; ED50 [7]: inactive
9 | CCSc1ccnc(C[S+]([O-])c2nc3ccccc3n2COC(=O)C(C)(C)C)c1C (stereo not given) |  | 5e-06 | 5 | inhibition [8]: 30%
10 | Cn1c([S+]([O-])Cc2ccccn2)nc2ccccc21 (stereo not given) |  | 0.001 |  | inhibition [9]: 18%; ED50 [7]: inactive
11 | CC(OC(=O)C(C)(C)C)n1c([S+]([O-])Cc2ccccn2)nc2ccccc21 (stereo in doubt; 30a) |  |  |  | inhibition [10]: 32%; ID50 (Oryctolagus cuniculus [11]): inactive
12 | CC(OC(=O)C(C)(C)C)n1c([S+]([O-])Cc2ccccn2)nc2ccccc21 (stereo in doubt; 30b) [listing 1 of 2 here] |  |  |  | inhibition [10]: 40%
13 | CCSc1ccnc(C[S+]([O-])c2nc3ccccc3n2COC(C)=O)c1C (stereo not given) | 3.40 | 3e-07 | 2 | 
14 | c1ccc(CSc2nc3ccccc3n2CCN2CCOCC2)nc1 |  |  |  | ID50 (Oryctolagus cuniculus [6]): inactive; ED50 [7]: inactive
15 | CCSc1ccnc(C[S+]([O-])c2nc3ccccc3n2C(C)OC(C)=O)c1C (stereo in doubt; 19a) |  |  | 2 | 
16 | COc1c(C)cnc(C[S+]([O-])c2nc3ccccc3n2C(C)OC(C)=O)c1C (stereo not given) | 2.82 | 4e-07 | < 1 | 
17 | [O-][S+](Cc1ccccn1)c1nc2ccccc2[nH]1 (stereo not given) [TIMOPRAZOLE] |  | 2e-05 | 4 | inhibition [9]: 27%; ED50 (Rattus norvegicus): 2.5 mg/kg
18 | CCSc1ccnc(C[S+]([O-])c2nc3ccccc3n2CSc2ccccc2)c1C (stereo not given) | < 3.00 | 8e-06 |  | ED50 [7]: inactive
19 | CCSc1ccnc(C[S+]([O-])c2nc3ccccc3n2CCN2CCCCC2)c1C (stereo not given) | 4.52 | 2e-05 |  | ED50 [7]: inactive
20 | CCOCCn1c([S+]([O-])Cc2nccc(SCC)c2C)nc2ccccc21 (stereo not given) | 3.00 | 2e-06 |  | ED50 [7]: inactive
21 | CCSc1ccnc(CSc2nc3ccccc3n2CC2CO2)c1C (stereo not given) |  | 8e-05 |  | ED50 [7]: inactive
22 | CCSc1ccnc(C[S+]([O-])c2nc3ccccc3n2COC(=O)c2ccccc2)c1C (stereo not given) |  | 1.5e-06 |  | inhibition [10]: 30%; IC50 [12]: Not Active
23 | C=COC(=O)n1c([S+]([O-])Cc2nccc(SCC)c2C)nc2ccccc21 (stereo not given) | 4.52 | 1.5e-06 | 10 | 
24 | CCOC(C)n1c([S+]([O-])Cc2ccccn2)nc2ccccc21 (stereo not given) | 3.00 |  |  | ID50 (Oryctolagus cuniculus [3]; Stomach): inactive; ED50 [13]: 5 mg/kg
25 | CC(=O)OCn1c(SCc2nccc3c2CCC[S+]3[O-])nc2ccccc21 (stereo not given) |  |  |  | ED50 [14]: inactive
26 | c1ccc(CSc2nc3ccccc3n2CN2CCOCC2)nc1 |  |  |  | ID50 (Oryctolagus cuniculus [6]): inactive; ED50 [7]: inactive

Row | Structure (SMILES) | pIC50 [2] | ID50 (Oryctolagus cuniculus [3]) [M] | ED50 [5] [mg/kg] | further results
27 | CCCCCCCC(=O)OCn1c([S+]([O-])Cc2ccccn2)nc2ccccc21 (stereo not given) |  | 2e-05 | 9 | 
28 | CC(=O)OC(C)n1c([S+]([O-])Cc2ccccn2)nc2ccccc21 (stereo in doubt; 18a) |  |  |  | ID50 (Oryctolagus cuniculus [11]): inactive
29 | CCSc1ccnc(C[S+]([O-])c2nc3ccccc3n2C(=O)OCc2ccccc2)c1C (stereo not given) | 4.70 | 1.5e-06 |  | inhibition [4]: 40%
30 | [O-][S+](Cc1ccccn1)c1nc2ccccc2n1CCN1CCOCC1 (stereo not given) |  |  |  | ID50 (Oryctolagus cuniculus [6]): inactive
31 | CC(=O)OC(C)n1c([S+]([O-])Cc2ccccn2)nc2ccccc21 (stereo in doubt; 18b) |  |  |  | ID50 (Oryctolagus cuniculus [11]): inactive
32 | COC(=O)CCC(=O)OCn1c([S+]([O-])Cc2ccccn2)nc2ccccc21 (stereo not given) |  | 2e-05 | 7 | 
33 | CCSc1ccnc(C[S+]([O-])c2nc3ccccc3n2CSC)c1C (stereo not given) |  | 9e-05 |  | ED50 [7]: inactive; IC50 [15]: Not Active
34 | CC(C)C(=O)OCn1c([S+]([O-])Cc2ccccn2)nc2ccccc21 (stereo not given) |  | 3e-05 | 4 | 
35 | CCSc1ccnc(C[S+]([O-])c2nc3ccccc3n2COC)c1C (stereo not given) |  |  |  | ED50 [7]: inactive; ID50 (Oryctolagus cuniculus [3]; Stomach): inactive
36 | CCSc1ccnc(C[S+]([O-])c2nc3ccccc3n2C(=O)Oc2ccccc2)c1C (stereo not given) | 4.70 | 1.5e-06 | 5 | 
37 | CC(OC(=O)C(C)(C)C)n1c([S+]([O-])Cc2ccccn2)nc2ccccc21 (stereo in doubt; 30b) [listing 2 of 2 here] |  | 2e-05 |  | 
38 | CCOC(C)n1c([S+]([O-])Cc2nccc(SCC)c2C)nc2ccccc21 (stereo not given) | 3.70 | 5e-07 | 1.5 | 
39 | COc1c(C)cnc(C[S+]([O-])c2nc3ccccc3n2CCN2CCOCC2)c1C (stereo not given) | 3.00 | 7e-05 |  | ED50 [7]: inactive
40 | CCOC(=O)n1c([S+]([O-])Cc2nccc(SCC)c2C)nc2ccccc21 (stereo not given) | 4.70 | 2e-06 |  | inhibition [4]: 61%
41 | COc1ccc2[nH]c([S+]([O-])Cc3ncc(C)c(OC)c3C)nc2c1 (stereo not given) [OMEPRAZOLE] |  | 2e-07 | 1 | ED50 (Rattus norvegicus): < 1 mg/kg
42 | CCSc1ccnc(C[S+]([O-])c2nc3ccccc3[nH]2)c1C (stereo not given) [DISUPRAZOLE] | 4.70 | 1e-07 | 1 | ED50 (Rattus norvegicus): < 1 mg/kg
43 | CC(=O)OCn1c([S+]([O-])Cc2ccccn2)nc2ccccc21 (stereo not given) | 5.10 | 0.0001 |  | ED50 [16]: 5 mg/kg
44 | CCSc1ccnc(C[S+]([O-])c2nc3ccccc3n2C(=O)OCC(C)C)c1C (stereo not given) | 5.30 | 4e-06 | 5 | 
45 | CC(OC(=O)c1ccccc1)n1c([S+]([O-])Cc2ccccn2)nc2ccccc21 (stereo in doubt; 29a) [listing 2 of 2 here] |  |  |  | inhibition [10]: 27%
46 | CCSc1ccnc(C[S+]([O-])c2nc3ccccc3n2COCCOC)c1C (stereo not given) |  | 1e-05 |  | ED50 [7]: inactive
47 | CC(OC(=O)c1ccccc1)n1c([S+]([O-])Cc2ccccn2)nc2ccccc21 (stereo in doubt; 29b) |  |  |  | inhibition [10]: 35%; ID50 (Oryctolagus cuniculus [11]): inactive
48 | CCSc1ccnc(C[S+]([O-])c2nc3ccccc3n2C(=O)OCCCl)c1C (stereo not given) | 5.00 | 2e-06 |  | inhibition [4]: 40%
49 | COc1c(C)cnc(C[S+]([O-])c2nc3ccccc3n2COC(C)=O)c1C (stereo not given) | 3.30 | 2e-07 | 1 | 
50 | CCOC(C)n1c([S+]([O-])Cc2ncc(C)c(OC)c2C)nc2ccccc21 (stereo not given) | 2.82 | 1e-06 | 1 | 
51 | COc1c(C)cnc(C[S+]([O-])c2nc3ccccc3[nH]2)c1C (stereo not given) | 4.70 | 2e-07 |  | 
